The text below walks through data of ChEMBL document CHEMBL5104168, “Design, synthesis, and antitumor study of a series of novel 1-Oxa-4-azaspironenone derivatives” (Bioorg Med Chem Lett, 2022).

In one series the test system is HeLa. The series can be described thus: Anticancer activity against human HeLa cells assessed as inhibition of cell proliferation. Type of series: functional, cell-based.
In the next series the test system is A549. The series can be described thus: Anticancer activity against human A549 cells assessed as inhibition of cell proliferation. In kind it is functional, cell-based.
Series [1] deals with MDA-MB-231. The series can be described thus: Anticancer activity against human MDA-MB-231 cells assessed as inhibition of cell proliferation. In kind it is functional, cell-based.
A short description of series [2]: Cytotoxicity against HUVEC cells assessed as inhibition of cell growth. As to conditions: human.
Series [3] relates to MDA-MB-231. Put plainly: Induction of cell cycle arrest in human MDA-MB-231 cells assessed as accumulation of cells at G2 phase at 10 uM (reference value: 16.5 %). Type of series: functional.
Series [4] deals with MDA-MB-231. Put plainly: Induction of apoptosis in human MDA-MB-231 cells assessed as early apoptotic cells at 10 uM by Annexin V-FITC/propidium iodide staining based flow cytometric analysis (reference value: 4.66 %). In kind it is functional. Summed up:
(§1)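 MDA-MB-231 cells were cultured with compound at 10 μM. DMSO-treated cells served as the vehicle control and combretastatin A4 (10 μM) as the positive control. Cells were double-labelled with Annexin V-FITC and propidium iodide and analysed by flow cytometry. Population percentages were read from the quadrants: early-apoptotic, late-apoptotic and dead cells. Incubation time was not given.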
(In flow cytometry, cells or beads pass a laser one at a time.)

In series [5] the test system is MDA-MB-231. Put plainly: Induction of cell cycle arrest in human MDA-MB-231 cells assessed as accumulation of cells at S phase at 10 uM (reference value: 21.17 %). In kind it is functional.
The test system of series [6] is MDA-MB-231. Put plainly: Induction of cell cycle arrest in human MDA-MB-231 cells assessed as accumulation of cells at G1 phase at 10 uM (reference value: 61.33 %). In kind it is functional.
Series [7] has as its system MDA-MB-231. The series can be described thus: Induction of apoptosis in human MDA-MB-231 cells assessed as viable cells at 10 uM by Annexin V-FITC/propidium iodide staining based flow cytometric analysis (reference value: 93.6 %). Conditions: read-out: Activity. In kind it is functional.
The subject of series [8] is MDA-MB-231. The series can be described thus: Induction of apoptosis in human MDA-MB-231 cells assessed as late apoptotic cells at 10 uM by Annexin V-FITC/propidium iodide staining based flow cytometric analysis (reference value: 1.02 %). In kind it is functional. The gist of the method:
as §1

Series [9] deals with MDA-MB-231. Put plainly: Induction of apoptosis in human MDA-MB-231 cells assessed as dead cells at 10 uM by Annexin V-FITC/propidium iodide staining based flow cytometric analysis (reference value: 0.68 %). Type of series: functional. Summed up: as §1

`CCSC1CC(=O)CC(SCC)C12OCC(=O)N2Cc1ccc(C)cc1` (configuration not stated): the figures for the half-maximal inhibitory concentration (IC50) with HeLa, in the series on A549 and in the series on MDA-MB-231 [1] were 2410 nM, 2300 nM and 1360 nM, respectively.
The corresponding values for `Cc1ccc(CN2C(=O)COC23C=CC(=O)C=C3)cc1` are 200 nM, 260 nM and 100 nM.
The matching figures for `O=C1C=CC2(C=C1)OCC(=O)N2Cc1ccc([N+](=O)[O-])cc1`: 270 nM, 810 nM and 210 nM.
Take `O=C1C=CC2(C=C1)OCC(=O)N2Cc1ccc(Cl)cc1`: the IC50 is 410 nM with HeLa, 44600 nM in series [2], 1290 nM in the series with A549 and 110 nM in the series with MDA-MB-231 [1].
With `O=C1C=CC2(OCC(=O)N2Cc2ccc(Cl)cc2)C2CC12` (configuration not stated), the Activity was determined as 27.16% in the series with MDA-MB-231 [3]; 10.9% in the series with MDA-MB-231 [4]; 19.28% in the series on MDA-MB-231 [5]; 53.57% in the series on MDA-MB-231 [6]; 3% in the series with MDA-MB-231 [8]; 0.72% in the series on MDA-MB-231 [9]. The IC50 in the series on HeLa is over 10000 nM; in series [2], 83600 nM; in the series on A549, 6060 nM; in the series on MDA-MB-231 [1], 100 nM. Besides, the viability at 10 µM with MDA-MB-231 [7] turned out to be 85.4%.
As to `O=C1C=CC2(OCC(=O)N2Cc2cccc(Cl)c2)C2CC12` (configuration not stated), the 50% inhibitory concentration (IC50) was 1730 nM in the series with HeLa, over 10000 nM with A549 and 460 nM in the series on MDA-MB-231 [1].
As to `O=C1C=CC2(C=C1)OCC(=O)N2Cc1c(Cl)cccc1Cl`, the concentration for half-maximal inhibition (IC50) in the series with HeLa turned out to be 290 nM; with A549 it was 4950 nM; in the series on MDA-MB-231 [1], 120 nM.
The matching figures for `O=C1C=CC2(C=C1)OCC(=O)N2Cc1ccccc1Cl`: 360 nM, 1050 nM and 70 nM.
Regarding `COC(=O)C(C(=O)OC)C1CC(=O)C=CC12OCC(=O)N2Cc1ccc(Br)cc1` (configuration not stated), the values for the IC50 with HeLa, with A549 and in the series on MDA-MB-231 [1] were 1060 nM, 2550 nM and 1230 nM, respectively.
The corresponding values for `COC(=O)C(C(=O)OC)C1CC(=O)C=CC12OCC(=O)N2Cc1ccc(C)cc1` (configuration not stated) are 410 nM, 9250 nM and 340 nM.
`CCSC1CC(=O)CC(SCC)C12OCC(=O)N2Cc1ccc(Cl)cc1` (configuration not stated): the concentration for half-maximal inhibition (IC50) is 3920 nM in the series with HeLa, over 10000 nM in the series with A549 and 260 nM in the series with MDA-MB-231 [1].
For the compound `O=C1C=CC2(OCC(=O)N2Cc2ccc(Br)cc2)C2CC12` (configuration not stated), the IC50 in the series on HeLa was over 10000 nM; in the series on A549 it was 6090 nM; in the series with MDA-MB-231 [1], 1120 nM.
The matching figures for `CCSC1=CC(=O)CC(SCC)C12OCC(=O)N2Cc1c(Cl)cccc1Cl` (configuration not stated): 210 nM, 9270 nM and 120 nM.
The matching figures for `O=C1C=CC2(C=C1)OCC(=O)N2Cc1ccc(Br)cc1`: 150 nM, 190 nM and 80 nM.
The corresponding values for `O=C1C=CC2(C=C1)OCC(=O)N2Cc1cccc(Cl)c1` are 370 nM, 3010 nM and 110 nM.
On to `O=C1C=CC2(OCC(=O)N2Cc2ccc([N+](=O)[O-])cc2)C2CC12` (configuration not stated), for which the concentration for half-maximal inhibition (IC50) with HeLa is 3860 nM; with A549, over 10000 nM; with MDA-MB-231 [1], 1200 nM.
The corresponding values for `O=C1C=CC2(OCC(=O)N2Cc2ccccc2Cl)C2CC12` (configuration not stated) are over 10000 nM, 660 nM and 420 nM.
The corresponding values for `COC(=O)C(C(=O)OC)C1CC(=O)C=CC12OCC(=O)N2Cc1ccc(Cl)cc1` (configuration not stated) are 180 nM, 9980 nM and 380 nM.
The corresponding values for `O=C1C=CC2(OCC(=O)N2Cc2c(Cl)cccc2Cl)C2CC12` (configuration not stated) are 1760 nM, 8830 nM and 5520 nM.
For `COC(=O)C(C(=O)OC)C1CC(=O)C=CC12OCC(=O)N2Cc1cccc(Cl)c1` (configuration not stated), the IC50 with HeLa amounted to 340 nM; with A549, 260 nM; in the series on MDA-MB-231 [1], 250 nM.
As to `Cn1c(CCCC(=O)O)nc2cc(N(CCCl)CCCl)ccc21` [BENDAMUSTINE], the IC50 with HeLa was over 20000 nM.
As for `COc1ccc(/C=C\c2cc(OC)c(OC)c(OC)c2)cc1O` [COMBRETASTATIN A4], the Activity with MDA-MB-231 [3] worked out at 57.38%; with MDA-MB-231 [4], 17.2%; in the series with MDA-MB-231 [5], 32.46%; in the series with MDA-MB-231 [6] it was 10.16%; in the series on MDA-MB-231 [8] it was 4.81%; in the series with MDA-MB-231 [9], 0.35%. Also, the viability at 10 µM in the series with MDA-MB-231 [7] came to 77.7%.

The IC50 is the midpoint of a concentration-inhibition curve.
